Laboratory results reported in ChEMBL document CHEMBL1156796, “Design, synthesis, and antihepatitis B virus activities of novel 2-pyridone derivatives” (J Med Chem, 2010).

Assays:
Hepatitis B virus [1] = assay: Antiviral activity against HBV infected in human HepG2(2.2.15) cells assessed as inhibition of HBV DNA replication after 9 days by PCR; format: functional, organism-based
[2] = Selectivity index, ratio of CC50 for human HepG2(2.2.15) cells to IC50 for HBV infected in human HepG2(2.2.15) cells assessed as inhibition of HBeAg; format: functional
[3] = Selectivity index, ratio of CC50 for human HepG2(2.2.15) cells to IC50 for HBV infected in human HepG2(2.2.15) cells assessed as inhibition of HBV DNA replication; format: functional
Hepatitis B virus [4] = assay: Antiviral activity against HBV infected in human HepG2(2.2.15) cells assessed as inhibition of HBeAg level after 9 days by ELISA; format: functional, organism-based; settings: HepG2 2.2.15, 216 h
[5] = Cytotoxicity against human HepG2(2.2.15) cells; format: cell-based
Hepatitis B virus [6] = assay: Antiviral activity against HBV infected in human HepG2(2.2.15) cells assessed as inhibition of HBsAg level after 9 days by ELISA; format: functional, organism-based; settings: HepG2 2.2.15, 216 h
[7] = Selectivity index, ratio of CC50 for human HepG2(2.2.15) cells to IC50 for HBV infected in human HepG2(2.2.15) cells assessed as inhibition of HBsAg; format: functional
Method in brief: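 MTT at 5 g/L added 4 h before lysis in 10% SDS/50% DMF, pH 7.2, with OD read at 570 nm. IC50: HBsAg in day-9 supernatants measured by ELISA. SI = CC50/IC50.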

Hepatitis B virus [8] = assay: Antiviral activity against HBV infected in human HepG2(2.2.15) cells assessed as inhibition of HBV DNA replication after 9 days by PCR relative to adefovir; format: functional
Method in brief: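 HepG2 2.2.15 cells treated with different dosages of compound; culture supernatants collected nine days after treatment. IC50 taken as the concentration giving 50% inhibition of HBV DNA replication.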

[9] = Hepatitis B virus, HepG2 2.2.15, 216 h, read-out: IC50

CCCn1cc(C(=O)c2ccc(OC)cc2O)ccc1=O
IC50 (Hepatitis B virus [1]; [9]): 33.3 µM | Ratio CC50/IC50 [2]: 2.83 | Ratio CC50/IC50 [3]: 3.93 | IC50 (Hepatitis B virus [4]): 46.3 µM | CC50 [5]: 131 µM | IC50 (Hepatitis B virus [6]): > 139 µM

C=CC/N=C(\c1ccc(=O)n(CC=C)c1)c1ccc(OC)cc1O
IC50 (Hepatitis B virus [1]; [9]): 12 µM | Ratio CC50/IC50 [2]: 0.5 | Ratio CC50/IC50 [3]: 1.67 | Ratio CC50/IC50 [7]: 0.2 | IC50 (Hepatitis B virus [4]): 40 µM | CC50 [5]: 20 µM | IC50 (Hepatitis B virus [6]): 98 µM

C=CCn1cc(C(=O)c2ccc(OC)cc2O)ccc1=O
IC50 (Hepatitis B virus [1]; [9]): 101 µM | Ratio CC50/IC50 [2]: 4 | Ratio CC50/IC50 [3]: 2.3 | Ratio CC50/IC50 [7]: 0.84 | IC50 (Hepatitis B virus [4]): 58 µM | CC50 [5]: 232 µM | IC50 (Hepatitis B virus [6]): 276 µM

CCCCC/N=C(\c1ccc(=O)n(CCCCC)c1)c1ccc(OC)cc1O
IC50 (Hepatitis B virus [1]; [9]): 30 µM | Ratio CC50/IC50 [2]: 19.6 | Ratio CC50/IC50 [3]: 3.27 | Ratio CC50/IC50 [7]: 3.38 | IC50 (Hepatitis B virus [4]): 5 µM | CC50 [5]: 98 µM | IC50 (Hepatitis B virus [6]): 29 µM

COc1ccc(-n2cc(C(=O)c3ccc(OC)cc3O)ccc2=O)cc1
IC50 (Hepatitis B virus [1]; [9]): 5.2 µM | Ratio CC50/IC50 [2]: 1.56 | Ratio CC50/IC50 [3]: 66.54 | IC50 (Hepatitis B virus [4]): 222 µM | CC50 [5]: 346 µM | IC50 (Hepatitis B virus [6]): > 114 µM

COc1ccc(/C(=N/C(C)C)c2ccc(=O)n(C(C)C)c2)c(O)c1
IC50 (Hepatitis B virus [1]; [9]): > 122 µM | Ratio CC50/IC50 [2]: >2.26 | IC50 (Hepatitis B virus [4]): 54 µM | CC50 [5]: > 122 µM | IC50 (Hepatitis B virus [6]): > 122 µM

COc1ccc(C(=O)c2ccc(=O)n(-c3ccc(F)cc3)c2)c(O)c1
IC50 (Hepatitis B virus [1]; [9]): 98.3 µM | Ratio CC50/IC50 [3]: >1.2 | IC50 (Hepatitis B virus [4]): > 118 µM | CC50 [5]: > 118 µM | IC50 (Hepatitis B virus [6]): > 118 µM

COc1ccc(C(=O)c2ccc(=O)n(-c3ccccc3)c2)c(O)c1
IC50 (Hepatitis B virus [1]; [9]): 20 µM | Ratio CC50/IC50 [2]: 2.36 | Ratio CC50/IC50 [3]: 8.95 | Ratio CC50/IC50 [7]: 1.02 | IC50 (Hepatitis B virus [4]): 76 µM | CC50 [5]: 179 µM | IC50 (Hepatitis B virus [6]): 176 µM

COc1ccc(C(=O)c2ccc(=O)n(-c3ccccc3OC)c2)c(O)c1
IC50 (Hepatitis B virus [1]; [9]): 76 µM | Ratio CC50/IC50 [2]: >2.3 | Ratio CC50/IC50 [3]: >1.5 | IC50 (Hepatitis B virus [4]): 49 µM | CC50 [5]: > 114 µM | IC50 (Hepatitis B virus [6]): > 114 µM

CCCC/N=C(\c1ccc(=O)n(CCCC)c1)c1ccc(OC)cc1O
IC50 (Hepatitis B virus [1]; [9]): 0.12 µM | Ratio CC50/IC50 [2]: 1 | Ratio CC50/IC50 [3]: 466.67 | Ratio CC50/IC50 [7]: 0.5 | IC50 (Hepatitis B virus [4]): 56 µM | CC50 [5]: 56 µM | fold change (FC) (Hepatitis B virus [8]): 4 | IC50 (Hepatitis B virus [6]): 111 µM

COc1ccc(C(=O)c2ccc(=O)n(-c3ccc(Cl)cc3)c2)c(O)c1
IC50 (Hepatitis B virus [1]; [9]): 6.2 µM | Ratio CC50/IC50 [2]: 102.5 | Ratio CC50/IC50 [3]: 26.45 | Ratio CC50/IC50 [7]: 2.69 | IC50 (Hepatitis B virus [4]): 1.6 µM | CC50 [5]: 164 µM | IC50 (Hepatitis B virus [6]): 61 µM

COc1ccc(C(=O)c2ccc(=O)n(-c3ccc([N+](=O)[O-])cc3)c2)c(O)c1
IC50 (Hepatitis B virus [1]; hepg2 2.2.15): Not Active | Ratio CC50/IC50 [2]: <1.07 | Ratio CC50/IC50 [7]: <1.07 | IC50 (Hepatitis B virus [4]): > 109 µM | CC50 [5]: 177 µM | IC50 (Hepatitis B virus [6]): > 109 µM

COc1ccc(C(=O)c2ccc(=O)n(-c3ccccc3C)c2)c(O)c1
IC50 (Hepatitis B virus [1]; [9]): 11 µM | Ratio CC50/IC50 [2]: >1194 | Ratio CC50/IC50 [3]: >10.85 | Ratio CC50/IC50 [7]: >6.63 | IC50 (Hepatitis B virus [4]): 0.1 µM | CC50 [5]: > 119 µM | IC50 (Hepatitis B virus [6]): 18 µM

COc1ccc(/C(=N/Cc2ccc(C)cc2)c2ccc(=O)n(Cc3ccc(C)cc3)c2)c(O)c1
IC50 (Hepatitis B virus [1]; [9]): 21.7 µM | Ratio CC50/IC50 [2]: <0.17 | Ratio CC50/IC50 [3]: 0.92 | Ratio CC50/IC50 [7]: <0.17 | IC50 (Hepatitis B virus [4]): > 118 µM | CC50 [5]: 20 µM | IC50 (Hepatitis B virus [6]): > 118 µM

COc1ccc(/C(=N/Cc2ccccc2)c2ccc(=O)n(Cc3ccccc3)c2)c(O)c1
IC50 (Hepatitis B virus [1]; [9]): 31.5 µM | Ratio CC50/IC50 [2]: 23.18 | Ratio CC50/IC50 [3]: 3.24 | Ratio CC50/IC50 [7]: 2.55 | IC50 (Hepatitis B virus [4]): 4.4 µM | CC50 [5]: 102 µM | IC50 (Hepatitis B virus [6]): 40 µM

COc1ccc(/C(=N/Cc2ccccc2F)c2ccc(=O)n(Cc3ccccc3F)c2)c(O)c1
IC50 (Hepatitis B virus [1]; [9]): 92.6 µM | Ratio CC50/IC50 [2]: 1.7 | Ratio CC50/IC50 [3]: 0.55 | Ratio CC50/IC50 [7]: 0.71 | IC50 (Hepatitis B virus [4]): 30 µM | CC50 [5]: 51 µM | IC50 (Hepatitis B virus [6]): 72 µM

COc1ccc(C(=O)c2ccc(=O)n(/C=C/Nc3cccc4ccccc34)c2)c(O)c1
IC50 (Hepatitis B virus [1]; [9]): > 364 µM | Ratio CC50/IC50 [2]: <2.5 | Ratio CC50/IC50 [3]: <0.67 | Ratio CC50/IC50 [7]: 3.17 | IC50 (Hepatitis B virus [4]): > 97 µM | CC50 [5]: 244 µM | IC50 (Hepatitis B virus [6]): 77 µM

Nc1ncnc2c1ncn2CCOCP(=O)(O)O [ADEFOVIR]
IC50 (Hepatitis B virus [1]; [9]): 0.517 µM | Ratio CC50/IC50 [2]: 1.89 | Ratio CC50/IC50 [3]: 1044.5 | Ratio CC50/IC50 [7]: 1.77 | IC50 (Hepatitis B virus [4]): 286 µM | CC50 [5]: 540 µM | IC50 (Hepatitis B virus [6]): 305 µM
